In ChEMBL document CHEMBL5034022, “Pharmacophore-Based Design of Phenyl-[hydroxycyclohexyl] Cycloalkyl-Carboxamide Mitofusin Activators with Improved Neuronal Activity” (J Med Chem, 2021):

Experiments:
[1] = MRT (0 to infinity) in overnight fasted CD-1 mouse total brain at 50 mg/kg, po by HPLC analysis; assay type: ADME, organism-based
Procedure, shortened: (§1)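 Overnight-fasted 7-9 week male CD-1 mice, food returned 4 h post-dose, given 50 mg/kg by oral gavage (5 mg/mL in 30% SBE-β-CD); plasma and brain (homogenized in MeOH/15 mM PBS) quenched with ACN internal-standard mix, HPLC; free levels calculated from mouse plasma and brain protein binding; mean ± SEM, 3 mice per time point.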

[2] = MRT (0 to infinity) in overnight fasted CD-1 mouse total plasma at 50 mg/kg, po by HPLC analysis; assay type: ADME, organism-based; procedure, shortened: as §1
[3] = Volume of distribution at steady state in CD-1 mouse at 10 mg/kg, iv administered as single dose by HPLC analysis; assay type: ADME, organism-based; conditions: in vivo, read-out: Vdss
Procedure, shortened: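 Single 10 mg/kg IV dose of enantiomeric mixture in 10%DMSO/90%(30%HP-b-CD) to 7-9 week male CD-1 mice; plasma collected over time, proteins precipitated with ACN containing warfarin internal standard, analysed by HPLC; non-compartmental analysis; mean ± SEM, 3 mice per condition.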

[4] = Activation of Mitofusin in MFN2 deficient mouse MEF cells assessed as mitochondria elongation
[5] = Plasma protein binding in human assessed as bound fraction at 2 uM incubated for 120 mins by equilibrium dialysis method; assay type: ADME, cell-free; conditions: read-out: PPB (converted)
[6] = Plasma protein binding in mouse assessed as bound fraction at 2 uM measured after 120 mins by equilibrium dialysis method; assay type: ADME, cell-free; conditions: read-out: PPB (converted)
[7] = Tmax in non-fasted CD-1 mouse right sciatic nerve at 50 mg/kg, po by HPLC analysis; assay type: ADME, organism-based
Procedure, shortened: (§2)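 Oral gavage 50 mg/kg (5 mg/mL in 10%DMSO/90%(30%HP-b-CD)) to non-fasted 7-9 week male CD-1 mice; brain, spinal cord and sciatic nerve homogenized in water, diluted in control mouse plasma, ACN precipitation with warfarin internal standard, HPLC; non-compartmental time-concentration analysis; 3 mice per condition.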

[8] = Tmax in non-fasted CD-1 mouse brain at 50 mg/kg, po by HPLC analysis; assay type: ADME, organism-based; procedure, shortened: as §2
[9] = Tmax in non-fasted CD-1 mouse spinal cord at 50 mg/kg, po by HPLC analysis; assay type: ADME, organism-based; procedure, shortened: as §2
[10] = Tmax in non-fasted CD-1 mouse left sciatic nerve at 50 mg/kg, po by HPLC analysis; assay type: ADME, organism-based; procedure, shortened: as §2

## O=C(CCCCCc1ccccc1)N[C@H]1CC[C@H](O)CC1
[1]
  MRT inf: 57.5 min
[2]
  MRT inf: 60.6 min

## O=C(N[C@H]1CC[C@H](O)CC1)C1CC1CCCc1ccccc1 (some centres not stated)
[3]
  Vd: 0.6 L/kg

## O=C(N[C@H]1CC[C@H](O)CC1)C1CCC(CCCc2ccccc2)C1 (some centres not stated)
[4]
  EC50: 15.3 nM
[5]
  fraction unbound at 2 h, 2 µM: 0.0075
[6]
  fraction unbound at 2 h, 2 µM: 0.012

## O=C(N[C@H]1CC[C@H](O)CC1)[C@@H]1C[C@H]1CCCc1ccccc1
[7]
  Tmax: 30 min
[8]
  Tmax: 30 min
[1]
  MRT inf: 119 min
[9]
  Tmax: 30 min
[10]
  Tmax: 30 min
[2]
  MRT inf: 115 min
